14 compounds from ChEMBL document CHEMBL1156306, “Discovery, biological evaluation, and structure-activity relationship of amidine based sphingosine kinase inhibitors” (J Med Chem, 2010) can be followed below.

Calls of active or inactive are those of the source. No cut-off for these calls is given here.

For data set [1], the target named is T1, Sphingosine kinase 2 (Mus musculus) (UniProt Q9JIA7).
T1 sequence (whole entry): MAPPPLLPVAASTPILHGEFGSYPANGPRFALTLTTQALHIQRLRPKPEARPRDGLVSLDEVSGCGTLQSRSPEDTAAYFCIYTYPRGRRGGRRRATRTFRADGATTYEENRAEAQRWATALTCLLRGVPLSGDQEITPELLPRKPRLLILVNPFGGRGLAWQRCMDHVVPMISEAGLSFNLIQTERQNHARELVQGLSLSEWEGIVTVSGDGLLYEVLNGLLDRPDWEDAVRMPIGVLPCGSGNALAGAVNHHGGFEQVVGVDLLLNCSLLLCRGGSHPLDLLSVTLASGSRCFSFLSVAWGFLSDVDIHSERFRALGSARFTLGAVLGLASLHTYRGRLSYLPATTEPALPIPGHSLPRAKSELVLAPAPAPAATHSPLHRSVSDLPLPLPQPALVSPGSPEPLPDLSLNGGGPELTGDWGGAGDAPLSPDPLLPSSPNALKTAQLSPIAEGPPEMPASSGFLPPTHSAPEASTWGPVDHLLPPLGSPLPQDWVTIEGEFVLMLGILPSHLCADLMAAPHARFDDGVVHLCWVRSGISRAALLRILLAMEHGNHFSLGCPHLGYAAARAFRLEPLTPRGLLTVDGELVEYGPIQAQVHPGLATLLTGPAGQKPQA
The experiment in a line: Inhibition of mouse recombinant SPHK2 expressed in baculovirus-infected Sf9 cells in presence of sphingosine. The procedure, abridged: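 Enzyme source was a 10,000 × g supernatant of Sf9 cells infected for 72 h with baculovirus encoding mouse SphK2, using 2–3 μg protein per assay. Sphingosine phosphorylation conditions were as in an earlier report.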

The target of data set [2] is Sphingosine kinase 1 (Homo sapiens) (UniProt Q9NYA1). Particulars: Sf9.
The target of data set [3] is T1, Sphingosine kinase 2 (Mus musculus). Kind of data set: Ratio of Ki to Km for mouse recombinant SPHK2 expressed in baculovirus-infected Sf9 cells.
Data set [4] relates to VSMC. Kind of data set: Inhibition of FBS-induced SPHKk1 mRNA level in rat VSMC after 4 hrs by RT-PCR. Format: functional. The method in brief:
(§1)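 Rat aortic VSMC stimulated with 10% FBS for 4 h. Total RNA extracted with Trizol and reverse-transcribed. Sphk1 and Sphk2 mRNA measured by quantitative real-time PCR and normalized to 18S rRNA, N=3.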

Data set [5] deals with VSMC. Kind of data set: Inhibition of FBS-induced SPHKk2 mRNA level in rat VSMC after 4 hrs by RT-PCR. It counts as functional, cell-based. The method in brief:
as §1

Data set [6] concerns the target T2, Sphingosine kinase 2 (Rattus norvegicus) (UniProt A6JB73).
T2 sequence (whole entry): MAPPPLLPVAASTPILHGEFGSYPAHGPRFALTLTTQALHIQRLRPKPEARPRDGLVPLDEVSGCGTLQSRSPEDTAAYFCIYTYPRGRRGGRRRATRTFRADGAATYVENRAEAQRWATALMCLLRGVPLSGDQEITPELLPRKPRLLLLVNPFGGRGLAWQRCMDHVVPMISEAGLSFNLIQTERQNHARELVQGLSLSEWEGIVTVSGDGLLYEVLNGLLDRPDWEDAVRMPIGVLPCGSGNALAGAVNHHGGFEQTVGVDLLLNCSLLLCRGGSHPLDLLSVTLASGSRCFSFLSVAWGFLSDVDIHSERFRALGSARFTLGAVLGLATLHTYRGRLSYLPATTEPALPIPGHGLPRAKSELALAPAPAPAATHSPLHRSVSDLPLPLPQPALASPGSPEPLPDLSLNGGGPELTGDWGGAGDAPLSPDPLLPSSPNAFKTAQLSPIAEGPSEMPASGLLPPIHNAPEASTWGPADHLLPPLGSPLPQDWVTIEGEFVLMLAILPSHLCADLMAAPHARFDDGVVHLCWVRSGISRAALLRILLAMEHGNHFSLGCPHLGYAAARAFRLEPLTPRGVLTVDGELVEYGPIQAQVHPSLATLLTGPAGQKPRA
The experiment in a line: Inhibition of [32P]S1P/FBS-stimulated SPHK2 in rat VSMC after 12 hrs relative to control. The procedure, abridged:
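Rat aortic VSMC stimulated with 10% FBS for 0, 3, 6 and 12 h. SphK2 activity measured as [32P]-S1P formation, N=3.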

Data set [7] concerns VSMC. The experiment in a line: Inhibition of FBS-induced intracellular concentration of S1P in rat VSMC. Format: functional, cell-based.
Data set [8] can be described thus: Inhibition of FBS-induced cell proliferation of rat VSMC after 24 hrs by BrdU incorporation assay. Format: functional, cell-based. The procedure, abridged: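 Rat aortic VSMC pretreated with compound for 30 min, then stimulated with 10% FBS for 24 h. Proliferation measured by BrdU incorporation (10 μM BrdU) using an immuno-absorbance read-out, dose-response, N=6.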

Data set [9] can be described thus: Cytotoxicity against rat VSMC assessed as cell viability at 0.1 to 100 uM. It counts as cell-based. Particulars: in the assay text read “0.001 to 100 uM” for “0.1 to 100 uM”. The procedure, abridged: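 Rat aortic vascular smooth muscle cells, cultured in vitro, exposed to compound across 0.001–100 μM. Cytotoxic response read with the MultiTox-Fluor fluorescence assay, using 20 μM cyclosporine A as reference, N=3.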

The subject of data set [10] is VSMC. The experiment in a line: Inhibition of serum-induced cell proliferation of rat VSMC.
Data set [11] in a line: Cytotoxicity against rat VSMC assessed as cell viability at 10 uM by microscopical analysis.
The target in data set [12] is Diacylglycerol kinase gamma (Homo sapiens) (UniProt P49619). Kind of data set: Inhibition of DAGgamma up to 100 uM. The procedure, abridged:
(§2)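 Recombinant diacylglycerol kinases (γ, δ1, ζ) tested with compound at concentrations up to 100 μM.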

In data set [13] the target is T3, Diacylglycerol kinase delta (Homo sapiens) (UniProt Q16760).
T3 sequence (whole entry): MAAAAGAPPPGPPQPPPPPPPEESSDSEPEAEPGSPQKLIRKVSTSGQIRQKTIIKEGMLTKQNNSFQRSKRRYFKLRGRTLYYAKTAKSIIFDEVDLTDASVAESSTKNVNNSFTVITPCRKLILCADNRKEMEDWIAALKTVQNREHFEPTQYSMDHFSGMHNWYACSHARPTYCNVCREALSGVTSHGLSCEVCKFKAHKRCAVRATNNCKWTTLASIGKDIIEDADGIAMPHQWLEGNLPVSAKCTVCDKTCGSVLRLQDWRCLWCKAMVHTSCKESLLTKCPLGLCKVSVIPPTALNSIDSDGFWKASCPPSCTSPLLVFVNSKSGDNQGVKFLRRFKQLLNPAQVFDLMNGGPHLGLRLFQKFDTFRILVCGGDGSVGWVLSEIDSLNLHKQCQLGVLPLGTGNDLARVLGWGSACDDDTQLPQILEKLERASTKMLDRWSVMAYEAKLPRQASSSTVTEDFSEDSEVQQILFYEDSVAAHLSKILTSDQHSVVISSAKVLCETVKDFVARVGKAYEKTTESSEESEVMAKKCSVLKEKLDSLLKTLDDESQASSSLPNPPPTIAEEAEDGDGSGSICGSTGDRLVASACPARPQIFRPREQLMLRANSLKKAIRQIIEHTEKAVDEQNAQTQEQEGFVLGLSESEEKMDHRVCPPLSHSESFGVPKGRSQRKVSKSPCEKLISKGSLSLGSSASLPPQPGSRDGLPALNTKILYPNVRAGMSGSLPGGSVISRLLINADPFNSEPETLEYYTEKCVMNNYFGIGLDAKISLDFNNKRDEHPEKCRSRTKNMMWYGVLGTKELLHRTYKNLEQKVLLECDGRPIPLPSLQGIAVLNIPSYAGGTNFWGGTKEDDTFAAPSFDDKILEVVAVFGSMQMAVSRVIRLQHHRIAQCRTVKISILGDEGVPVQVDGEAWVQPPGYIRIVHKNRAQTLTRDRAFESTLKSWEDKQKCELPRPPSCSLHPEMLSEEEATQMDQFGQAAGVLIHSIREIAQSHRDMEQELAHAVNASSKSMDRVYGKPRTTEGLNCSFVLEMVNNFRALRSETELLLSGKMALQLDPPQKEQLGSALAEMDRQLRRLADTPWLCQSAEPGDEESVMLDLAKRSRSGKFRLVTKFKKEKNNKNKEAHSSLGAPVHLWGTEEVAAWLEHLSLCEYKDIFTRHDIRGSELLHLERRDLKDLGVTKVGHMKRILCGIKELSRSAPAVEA
Kind of data set: Inhibition of DAGdelta1 up to 100 uM. The method in brief:
as §2

The target in data set [14] is Protein kinase C alpha type (Homo sapiens) (UniProt P17252). Kind of data set: Inhibition of PKCalpha up to 10 uM. The procedure, abridged: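 Compound tested at protein kinase C α at concentrations up to 10 μM.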

Chain of Sphingosine kinase 1 (Homo sapiens) (Q9NYA1 whole entry): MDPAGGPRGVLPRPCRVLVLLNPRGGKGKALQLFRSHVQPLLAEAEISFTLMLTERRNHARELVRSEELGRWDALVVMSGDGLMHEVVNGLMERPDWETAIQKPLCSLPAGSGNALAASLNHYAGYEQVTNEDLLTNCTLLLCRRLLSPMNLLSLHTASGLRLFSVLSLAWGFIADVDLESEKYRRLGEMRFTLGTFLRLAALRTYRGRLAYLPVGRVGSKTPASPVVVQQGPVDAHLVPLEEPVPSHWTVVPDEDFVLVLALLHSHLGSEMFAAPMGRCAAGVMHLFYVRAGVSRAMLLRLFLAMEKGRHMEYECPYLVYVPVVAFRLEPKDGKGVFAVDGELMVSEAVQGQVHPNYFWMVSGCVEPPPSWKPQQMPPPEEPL
Chain of Diacylglycerol kinase gamma (Homo sapiens) (P49619 whole entry): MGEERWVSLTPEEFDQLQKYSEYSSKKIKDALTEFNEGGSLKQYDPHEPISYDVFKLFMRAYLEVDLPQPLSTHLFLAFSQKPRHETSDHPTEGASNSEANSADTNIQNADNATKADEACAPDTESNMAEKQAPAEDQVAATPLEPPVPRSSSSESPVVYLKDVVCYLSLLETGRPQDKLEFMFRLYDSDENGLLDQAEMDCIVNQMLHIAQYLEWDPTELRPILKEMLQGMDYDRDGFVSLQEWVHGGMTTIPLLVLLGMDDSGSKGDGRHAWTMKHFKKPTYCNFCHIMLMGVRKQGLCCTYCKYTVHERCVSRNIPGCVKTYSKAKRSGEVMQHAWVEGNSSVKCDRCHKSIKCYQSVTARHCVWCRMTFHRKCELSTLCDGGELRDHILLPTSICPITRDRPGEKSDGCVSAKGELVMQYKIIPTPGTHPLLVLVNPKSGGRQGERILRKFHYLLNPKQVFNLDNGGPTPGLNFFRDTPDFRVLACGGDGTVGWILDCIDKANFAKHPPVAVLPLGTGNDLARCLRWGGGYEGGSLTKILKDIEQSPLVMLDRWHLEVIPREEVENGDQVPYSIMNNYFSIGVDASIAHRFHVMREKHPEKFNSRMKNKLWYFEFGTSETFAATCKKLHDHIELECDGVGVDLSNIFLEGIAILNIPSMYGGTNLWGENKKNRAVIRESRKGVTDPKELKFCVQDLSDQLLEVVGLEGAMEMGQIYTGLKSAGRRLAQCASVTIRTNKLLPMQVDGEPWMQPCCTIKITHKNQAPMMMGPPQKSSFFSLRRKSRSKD

Turning to `CCCCCCCCCCc1ccc(C(=O)NC2(C(=N)N)CC2)cc1`, the Ki is 4 µM in [1] and 5 µM in data set [2]. Further, the Ratio in data set [3] worked out at 0.8.
For `CCCCCCCCCCCCCCCCc1ccc(C(=O)NC2(C(=N)N)CC2)cc1` the same measures were 10 µM, 36 µM and 2.
On to `CCCCCCCCc1ccc(C(=O)NCC(=N)N)cc1`, for which the Ki was 60 µM in data set [1] and greater than 100 µM in [2]. Besides, the Ratio in [3] was 12.
For `CCCCCCCCCCc1ccc(NC(=O)C2(C(=N)N)CC2)cc1`, the Ki was determined as 4 µM in [1] and 3 µM in [2]. Also, the Ratio in [3] was 0.8.
On the same counts, the results for `CCCCCCCCCCCCCCc1ccc(C(=O)NC2(C(=N)N)CC2)cc1` are 32 µM, 10 µM and 6.4.
Turning to `CCCCCCCCc1ccc(C(=O)N[C@@H](C)C(=N)N)cc1.Cl`, the Ki in data set [1] was determined as 20 µM; in [2], 55 µM. Also, the inhibition result (in the data set on VSMC [4]; with VSMC [5]; in data set [6]) was “inactive” each time. Further, the inhibition entry in the data set on VSMC [7] and with VSMC [10] was “Active” each time. Besides, the response in data set [8] was half-maximal at 10 µM (EC50). In addition, the Activity result in data set [9] and in data set [11] was “Non-toxic” throughout. In addition, the Ratio in data set [3] was found to be 4.
For `CCCCCCCCc1ccc(C(=O)N[C@@H](C)C(N)=O)cc1`, the Ki in [1] and in [2] was greater than 100 µM each time. In addition, in data set [3], the Ratio is greater than 20.
`CCCCCCCCc1ccc(C(=O)N[C@@H](C)C(=O)O)cc1`: the Ki in [1] and in data set [2] was greater than 100 µM throughout. Besides, the Ratio in [3] is greater than 20.
Regarding `CCCCCCCCc1ccc(C(=O)NC2(C(=N)N)CC2)cc1`, the Ki in data set [1] came to 23 µM; in [2], 25 µM. The Ratio in [3] amounted to 4.6.
In the case of `CCCCCCCCCCCCc1ccc(C(=O)NC2(C(=N)N)CC2)cc1`, the inhibition result in data set [12], in [13] and in data set [14] was “inactive” each time. Further, the figures for the Ki in [1] and in data set [2] were 0.5 µM and 0.2 µM, respectively. The Ratio in data set [3] came to 0.1.
Regarding `CCCCCCCCCCCCCCc1ccc(NC(=O)C2(C(=N)N)CC2)cc1`, the Ki was greater than 100 µM in [1] and 8.4 µM in data set [2]. Besides, in [3], the Ratio was greater than 20.
Take `CCCCCCCCc1ccc(C(=O)N[C@H](C)C(=N)N)cc1`: the Ki in [1] was 25 µM; in data set [2], greater than 100 µM. The Ratio in data set [3] was determined as 5.
For the compound `CCCCCCCCCCCCc1ccc(NC(=O)C2(C(=N)N)CC2)cc1`, the inhibition entry in [12], in data set [13] and in data set [14] was “inactive” each time. The Ki was 6 µM in data set [1] and 0.3 µM in data set [2]. For the same compound, the Ratio in [3] came to 1.2.
With `CCCCCCCCCCCCCCCCc1ccc(NC(=O)C2(C(=N)N)CC2)cc1`, the Ki was greater than 100 µM in [1] and 30 µM in [2]. The Ratio in data set [3] is greater than 20.
